Active and inactive are the calls of the source. The rule behind the calls is not given here.
How the values were obtained:
[1] = test system: MDA-MB-468; test: Cytotoxicity against human MDA-MB-468 cells after 48 hrs by SRB assay; assay type: functional; details: MDA-MB-468, 48 h
How it was run: (§1)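 5000–10,000 cells/well preincubated 24 h at 37 °C, 5% CO2, with TCA-fixed time-zero wells. Fivefold serial dilutions (100 to 0.0064 µM) and a DMSO-matched medium control, exposed 48 h. Fixed in 10% TCA for 60 min at 4 °C, stained with 0.4% SRB in 1% acetic acid, solubilized in 10 mM Tris base, read at 515–564 nm. GI50 from variable-slope sigmoidal fits; triplicates, at least two independent experiments.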

[2] = test system: MCF7; test: Cytotoxicity against human MCF7 cells after 48 hrs by SRB assay; assay type: functional; details: MCF7, 48 h; how it was run: as §1
[3] = Cytotoxicity against human 184B5 cells after 48 hrs by SRB assay; assay type: cell-based; how it was run: as §1
[4] = Cytotoxicity against human MCF10A cells after 48 hrs by SRB assay; assay type: cell-based, MCF-10A; how it was run: as §1
[5] = test system: MCF7; test: Induction of apoptosis in human MCF7 cells assessed as cell death at 40 uM after 24 hrs; assay type: functional
How it was run: (§2)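 MCF7 cells grown in RPMI 1640 with 10% FBS and 2 mM L-glutamine at 37 °C, 5% CO2. Treated 24 h, with DMSO-only medium as negative control. 2.0 × 10⁶ cells harvested, fixed in ice-cold 70% ethanol at −20 °C, and stained 30 min at 37 °C with PI mix (100 µg/mL PI, RNase A, 0.3% NP-40, 0.1% sodium citrate). DNA content read by flow cytometry; apoptotic fraction taken from DNA histograms.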

[6] = test system: MCF7; test: Induction of apoptosis in human MCF7 cells assessed as cell death at 20 uM after 24 hrs; assay type: functional; how it was run: as §2
[7] = test system: MCF-10A; test: Cell cycle arrest in human MCF10A cells assessed as decrease in at S phase at 20 uM by flow cytometry; assay type: functional, cell-based
How it was run: (§3)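 MCF7 (RPMI 1640, 10% FBS, 2 mM L-glutamine) or MCF10A (mammary epithelial basal medium plus MEGM supplements) treated 24 h at 20 or 40 µM with DMSO vehicle controls. 2.0 × 10^6 cells fixed in ice-cold 70% ethanol at -20 °C, then stained 30 min at 37 °C with 100 µg/mL PI, RNase A, 0.3% NP-40 and 0.1% sodium citrate. Phase fractions taken from DNA-content histograms.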

[8] = test system: MCF7; test: Cell cycle arrest in human MCF7 cells assessed as accumulation at G1/G0 phase at 20 uM by flow cytometry; assay type: functional; how it was run: as §3
[9] = test system: MCF7; test: Cell cycle arrest in human MCF7 cells assessed as accumulation at G1/G0 phase at 40 uM by flow cytometry; assay type: functional; how it was run: as §3
[10] = test system: MCF7; test: Cell cycle arrest in human MCF7 cells assessed as accumulation at S phase at 20 uM by flow cytometry; assay type: functional; how it was run: as §3
[11] = test system: MCF7; test: Cell cycle arrest in human MCF7 cells assessed as accumulation at S phase at 40 uM by flow cytometry; assay type: functional; how it was run: as §3
[12] = test system: MCF7; test: Cell cycle arrest in human MCF7 cells assessed as accumulation at G2/M phase at 20 uM by flow cytometry; assay type: functional; how it was run: as §3
[13] = test system: MCF7; test: Cell cycle arrest in human MCF7 cells assessed as accumulation at G2/M phase at 40 uM by flow cytometry; assay type: functional; how it was run: as §3
[14] = test system: MCF7; test: Induction of apoptosis in human MCF7 cells assessed as cell death; assay type: functional, cell-based

In the case of `O=C1C(=O)N(CN2CCN(c3ccnc4cc(Cl)ccc34)CC2)c2cc(Cl)ccc21`, the GI50 [1] is reported as 36.6 µM, the GI50 [2] is reported as 26.1 µM and the GI50 at 48 h [3] is reported as 47.5 µM. The GI50 at 48 h [4] was 67.8 µM.
`O=C1C(=O)N(CN2CCN(c3ccnc4cc(Cl)ccc34)CC2)c2cc(Br)ccc21` gave a GI50 [1] of 35.8 µM, a GI50 [2] of 17.6 µM and a GI50 at 48 h [3] of 33.2 µM. The GI50 at 48 h [4] was 17.9 µM.
With `NC(=S)N/N=C1\C(=O)Nc2cccc(Cl)c21` the GI50 [1] was 24 µM, the GI50 [2] was 30.2 µM and the GI50 at 48 h [3] was 25.9 µM. The GI50 at 48 h [4] was 28.7 µM.
Molecule `NC(=S)N/N=C1/C(=O)N(CN2CCN(c3ccnc4cc(C(F)(F)F)ccc34)CC2)c2cc(Br)ccc21` has a GI50 [1] of 39.6 µM, a GI50 [2] of 35.5 µM and a GI50 at 48 h [3] of 21.4 µM. It also gave a GI50 at 48 h [4] of 26.9 µM.
Work on `NC(=S)N/N=C1\C(=O)Nc2cccc(Br)c21` yielded a GI50 [1] of 21.2 µM, a GI50 [2] of 14.8 µM and a GI50 at 48 h [3] of 22.6 µM. The GI50 at 48 h [4] was 21.4 µM.
With `O=C1C(=O)N(CN2CCN(c3ccnc4cc(C(F)(F)F)ccc34)CC2)c2cc(Cl)ccc21` the GI50 [1] was 26.1 µM, the GI50 [2] was 15.8 µM and the GI50 at 48 h [3] was 25.2 µM. The GI50 at 48 h [4] was 32.8 µM.
Work on `NC(=S)N/N=C1/C(=O)N(CN2CCN(c3ccnc4cc(C(F)(F)F)ccc34)CC2)c2cc(Cl)ccc21` yielded a GI50 [1] of 11 µM, a GI50 [2] of 24.6 µM and a GI50 at 48 h [3] of 20.1 µM. For the same molecule, the GI50 at 48 h [4] was 38.8 µM.
For `NC(=S)N/N=C1/C(=O)N(CN2CCN(c3ccnc4cc(C(F)(F)F)ccc34)CC2)c2cccc(Cl)c21`, the Activity [5] was “Active”, the Activity [6] was “Active” and the Activity [7] was “inactive”. For the same molecule, the GI50 [1] was 23 µM, the GI50 [2] was 21.6 µM and the GI50 at 48 h [3] was 87.8 µM. The GI50 at 48 h [4] was 51.7 µM, the Activity [8] was 64% and the Activity [9] was 65%. The Activity [10] was 17%, the Activity [11] was 16% and the Activity [12] was 12%. The Activity [13] was 11%.
For `NC(=S)N/N=C1\C(=O)Nc2cc(Cl)ccc21`, the GI50 [1] was 17.7 µM, the GI50 [2] was 17.2 µM and the GI50 at 48 h [3] was 40.8 µM. For the same molecule, the GI50 at 48 h [4] was 48.5 µM.
In the case of `O=C1C(=O)N(CN2CCN(c3ccnc4cc(Cl)ccc34)CC2)c2cccc(Br)c21`, the Activity [5] is reported as 10%, the Activity [6] is reported as 6% and the Activity [7] is reported as “inactive”. It also gave a GI50 [1] of 15.9 µM, a GI50 [2] of 15.1 µM and a GI50 at 48 h [3] of 49 µM. The GI50 at 48 h [4] was 65.6 µM, the Activity [8] was 63% and the Activity [9] was 64%. The Activity [10] was 18%, the Activity [11] was 14% and the Activity [12] was 14%. For the same molecule, the Activity [13] was 12% and the Activity [14] was “Dose-dependent effect”.
In the case of `NC(=S)/N=N/c1c(O)[nH]c2ccccc12`, the GI50 [1] is reported as 35.5 µM, the GI50 [2] is reported as 36.9 µM and the GI50 at 48 h [3] is reported as 60.4 µM. The GI50 at 48 h [4] was 88.8 µM.
`O=C1C(=O)N(CN2CCN(c3ccnc4cc(C(F)(F)F)ccc34)CC2)c2cc(Br)ccc21` showed a GI50 [1] of 24.8 µM, a GI50 [2] of 28.1 µM and a GI50 at 48 h [3] of 21.8 µM. It also gave a GI50 at 48 h [4] of 24.4 µM.
`NC(=S)N/N=C1/C(=O)N(CN2CCN(c3ccnc4cc(C(F)(F)F)ccc34)CC2)c2ccccc21` gave a GI50 [1] of 10.3 µM, a GI50 [2] of 13.9 µM and a GI50 at 48 h [3] of 20.2 µM. The GI50 at 48 h [4] was 22.6 µM.
Molecule `NC(=S)N/N=C1/C(=O)N(CN2CCN(c3ccnc4cc(Cl)ccc34)CC2)c2ccccc21` has a GI50 [1] of 20.6 µM, a GI50 [2] of 23 µM and a GI50 at 48 h [3] of 28.8 µM. It also gave a GI50 at 48 h [4] of 27.7 µM.
Molecule `NC(=S)N/N=C1/C(=O)N(CN2CCN(c3ccnc4cc(Cl)ccc34)CC2)c2cccc(Br)c21` has a GI50 [1] of 40.4 µM, a GI50 [2] of 46.6 µM and a GI50 at 48 h [3] of 46.4 µM. It also gave a GI50 at 48 h [4] of 29.4 µM.
With `NC(=S)N/N=C1/C(=O)N(CN2CCN(c3ccnc4cc(Cl)ccc34)CC2)c2cc(Br)ccc21` the GI50 [1] was 11.2 µM, the GI50 [2] was 11.4 µM and the GI50 at 48 h [3] was 13.1 µM. The GI50 at 48 h [4] was 22.1 µM.
`O=C1C(=O)N(CN2CCN(c3ccnc4cc(Cl)ccc34)CC2)c2ccccc21` gave a GI50 [1] of 37.9 µM, a GI50 [2] of 48.3 µM and a GI50 at 48 h [3] of 71.7 µM. The GI50 at 48 h [4] was 45.9 µM.
With `NC(=S)N/N=C1/C(=O)N(CN2CCN(c3ccnc4cc(Cl)ccc34)CC2)c2cccc(Cl)c21` the GI50 [1] was 57.6 µM, the GI50 [2] was 57.5 µM and the GI50 at 48 h [3] was 20.7 µM. The GI50 at 48 h [4] was 19.8 µM.
Work on `NC(=S)N/N=C1/C(=O)N(CN2CCN(c3ccnc4cc(C(F)(F)F)ccc34)CC2)c2cccc(Br)c21` yielded a GI50 [1] of 30.4 µM, a GI50 [2] of 50.6 µM and a GI50 at 48 h [3] of 26.4 µM. For the same molecule, the GI50 at 48 h [4] was 30.6 µM.
For `O=C1C(=O)N(CN2CCN(c3ccnc4cc(C(F)(F)F)ccc34)CC2)c2cccc(Cl)c21`, the GI50 [1] was 28.4 µM, the GI50 [2] was 16.9 µM and the GI50 at 48 h [3] was 47.4 µM. For the same molecule, the GI50 at 48 h [4] was 24 µM.
Work on `O=C1C(=O)N(CN2CCN(c3ccnc4cc(Cl)ccc34)CC2)c2cccc(Cl)c21` yielded a GI50 [1] of 37.8 µM, a GI50 [2] of 39.1 µM and a GI50 at 48 h [3] of 77.7 µM. The GI50 at 48 h [4] was 25.6 µM.
In the case of `NC(=S)N/N=C1\C(=O)Nc2cc(Br)ccc21`, the GI50 [1] is reported as 18.6 µM, the GI50 [2] is reported as 17.9 µM and the GI50 at 48 h [3] is reported as 34.9 µM. It also gave a GI50 at 48 h [4] of 32 µM.
`CCN(CC)CCCC(C)Nc1ccnc2cc(Cl)ccc12` (stereo unspecified) [CHLOROQUINE] showed a GI50 at 48 h [3] of 76.1 µM and a GI50 at 48 h [4] of 81.3 µM.
`NC(=S)N/N=C1/C(=O)N(CN2CCN(c3ccnc4cc(Cl)ccc34)CC2)c2cc(Cl)ccc21` showed a GI50 [1] of 26.5 µM, a GI50 [2] of 22.5 µM and a GI50 at 48 h [3] of 41.3 µM. It also gave a GI50 at 48 h [4] of 64.6 µM.
In the case of `O=C1C(=O)N(CN2CCN(c3ccnc4cc(C(F)(F)F)ccc34)CC2)c2ccccc21`, the GI50 [1] is reported as 15.3 µM, the GI50 [2] is reported as 34 µM and the GI50 at 48 h [3] is reported as 43.9 µM. It also gave a GI50 at 48 h [4] of 70 µM.
Molecule `O=C1C(=O)N(CN2CCN(c3ccnc4cc(C(F)(F)F)ccc34)CC2)c2cccc(Br)c21` has a GI50 [1] of 52.2 µM, a GI50 [2] of 66.8 µM and a GI50 at 48 h [3] of 49.7 µM. It also gave a GI50 at 48 h [4] of 37.9 µM.

Reference: ChEMBL document CHEMBL1156913, “Design and synthesis of anti-breast cancer agents from 4-piperazinylquinoline: a hybrid pharmacophore approach” (Bioorg Med Chem, 2010)
